These results are taken from ChEMBL document CHEMBL1139854, “Phenalenone-type compounds from Musa acuminata var. "Yangambi km 5" (AAA) and their activity against Mycosphaerella fijiensis” (J Nat Prod, 2007).

Common to all, as to type: functional
In assay [1] the test system is Pseudocercospora fijiensis. The assay is described as follows: Inhibition of Mycosphaerella fijiensis spore germination at 50 to 100 ppm. In outline: (§1)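 Ascospores were exposed to compound at 10, 50 or 100 ppm for 24 h at 27 °C. Germination and germ-tube length were scored microscopically on 50-150 ascospores. Run in quadruplicate.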
Assay [2] relates to Pseudocercospora fijiensis. The assay is described as follows: Inhibition of Mycosphaerella fijiensis mycelial growth at 50 to 100 ppm after 15 days. In outline: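 Colonies (2 ± 1 mg) were taken from conidia grown 4 days on PDA. They were placed 20 per dish on PDA holding 10, 50 or 100 ppm compound added in EtOH (max 3.7%). Colony weight was taken at 7 and 15 days (10 colonies each) against EtOH-only blank medium. Run in quadruplicate and analysed by one-way ANOVA.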

The test system of assay [3] is Pseudocercospora fijiensis. The experiment in a line: Growth inhibition of Mycosphaerella fijiensis by microtitre plate photometric assay. The procedure, abridged:
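Mycelial fragments came from monosporic PDA subcultures of several strains grown 15-20 days at 27 °C. They were bead-vortexed, filtered at 100 µm, counted and set to 2 × 10⁴–2 × 10⁶ fragments/mL. Cultures ran in Sabouraud broth with final 0, 5, 10, 20, 30, 40, 50 ppm at 27 °C. OD595 was read daily up to 17 days. IC50 is 50% growth inhibition versus compound-free inoculum.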

The test system of assay [4] is Pseudocercospora fijiensis. The assay is described as follows: Inhibition of Mycosphaerella fijiensis mycelial growth.
The test system of assay [5] is Pseudocercospora fijiensis. The assay is described as follows: Inhibition of Mycosphaerella fijiensis spore germination. In outline:
as §1

Activity calls are given as the source filed them. No cut-off for these calls is given here.

As for `COC1=Cc2cccc3cccc(c23)C1=O`, the outcome in assay [1] and in assay [2] was Active. The compound also displayed an IC50 in assay [3] of 19.3 ppm.
In the case of `O=C1C=Cc2cccc3cccc1c23`, the outcome in assay [2], in assay [4] and in assay [5] was Active.
`COc1ccc(-c2ccc3cccc4c3c2C(=O)C=C4)cc1`: the outcome in assay [4] was Active.
As for `O=C1C(O)=Cc2cccc3cccc1c23`, the outcome in assay [1] and in assay [2] was Active. In assay [3], the IC50 is 23.4 ppm.
